Data reported in ChEMBL document CHEMBL1156957, “Synthesis, antitubulin, and antiproliferative SAR of analogues of 2-methoxyestradiol-3,17-O,O-bis-sulfamate” (J Med Chem, 2010).

Experiments:
[1] = test system: DU-145; assay: Antiproliferative activity against human DU145 cells after 96 hrs by WST-1 assay; assay type: functional; settings: DU-145, 96 h
Method in brief: (§1)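 DU-145 and MDA-MB-231 cells kept in RPMI-1640 with 10% FBS, penicillin and streptomycin at 37 °C, 5% CO2. Seeded at 5000 cells/well and exposed to 10^-9–10^-4 M compound or vehicle for 96 h. Live cells counted by WST-1. Viability taken as percent of mean control and GI50 derived. Triplicate experiments.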

[2] = test system: MDA-MB-231; assay: Antiproliferative activity against human MDA-MB-231 cells after 96 hrs by WST-1 assay; assay type: functional; settings: MDA-MB-231, 96 h; method in brief: as §1
[3] = test system: HOP-62; assay: Antiproliferative activity against human HOP62 cells after 96 hrs by WST-1 assay; assay type: functional; settings: HOP-62, 96 h
[4] = test system: HCT-116; assay: Antiproliferative activity against human HCT116 cells after 96 hrs by WST-1 assay; assay type: functional; settings: HCT-116, 96 h
[5] = test system: SF-539; assay: Antiproliferative activity against human SF539 cells after 96 hrs by WST-1 assay; assay type: functional; settings: SF-539, 96 h
[6] = test system: UACC-62; assay: Antiproliferative activity against human UACC62 cells after 96 hrs by WST-1 assay; assay type: functional; settings: UACC-62, 96 h
[7] = test system: OVCAR-3; assay: Antiproliferative activity against human OVCAR-3 cells after 96 hrs by WST-1 assay; assay type: functional; settings: OVCAR-3, 96 h
[8] = test system: SN12C; assay: Antiproliferative activity against human SN12C cells after 96 hrs by WST-1 assay; assay type: functional
[9] = Inhibition of bovine brain tubulin assembly assessed as decrease in turbidity after 20 mins; set-up: species or system Bos taurus
Method in brief: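 Bovine brain tubulin at 1.0 mg/mL (10 μM) preincubated 15 min at 30 °C with varying compound concentrations, no GTP. Chilled on ice, then GTP added (0.4 mM final). Baseline taken at 0 °C, then rapid jump to 30 °C and turbidity rise followed spectrophotometrically for 20 min. IC50 is the concentration halving the turbidity increase.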

[10] = species: Bos taurus; assay: Displacement of [3H]colchicine from bovine brain tubulin at 5 uM after 10 mins

COc1cc2c(cc1OS(N)(=O)=O)CC[C@@H]1[C@@H]2CC[C@]2(C)[C@@H](NS(C)(=O)=O)CC[C@@H]12
GI50 [1]: 9.9 µM
GI50 [2]: 5.2 µM
GI50 [3]: 9.6 µM
GI50 [4]: 5.6 µM
GI50 [5]: 3.2 µM
GI50 [6]: 7.1 µM
GI50 [7]: 3.5 µM
GI50 [8]: 23.4 µM

COc1cc2c(cc1OS(N)(=O)=O)CC[C@@H]1[C@@H]2CC[C@]2(C)[C@@H](OS(C)(=O)=O)CC[C@@H]12
GI50 [1]: 0.52 µM
GI50 [2]: 0.23 µM
GI50 [3]: 1.17 µM
GI50 [4]: 0.78 µM
GI50 [5]: 0.34 µM
GI50 [6]: 0.65 µM
GI50 [7]: 0.54 µM
GI50 [8]: 3.1 µM

CCc1cc2c(cc1OS(N)(=O)=O)CC[C@@H]1[C@@H]2CC[C@]2(C)[C@@H](C[N+](=O)[O-])CC[C@@H]12
GI50 [1]: 0.14 µM
GI50 [2]: 0.17 µM
GI50 [3]: 0.031 µM
GI50 [4]: 0.041 µM
GI50 [5]: 0.021 µM
GI50 [6]: 0.063 µM
GI50 [7]: 0.025 µM
GI50 [8]: 0.066 µM
IC50 [9]: 1.7 µM
inhibition [10]: 74%

CCc1cc2c(cc1OS(N)(=O)=O)CC[C@@H]1[C@@H]2CC[C@@]2(C)[C@H]1CC[C@@H]2S(C)(=O)=O
GI50 [1]: 0.11 µM
GI50 [2]: 0.23 µM
IC50 [9]: 3.6 µM
inhibition [10]: 28%

COc1cc2c(cc1OS(N)(=O)=O)CC[C@@H]1[C@@H]2CC[C@]2(C)[C@@H](CC#N)CC[C@@H]12
GI50 [1]: 0.062 µM
GI50 [2]: 0.071 µM
IC50 [9]: 1.3 µM
inhibition [10]: 78%

CCc1cc2c(cc1OS(N)(=O)=O)CC[C@@H]1[C@@H]2CC[C@]2(C)[C@@H](CN(C)C)CC[C@@H]12
GI50 [1]: 3.05 µM
GI50 [2]: 4.03 µM
GI50 [3]: 13.5 µM
GI50 [4]: 9.1 µM
GI50 [5]: 12.6 µM
GI50 [6]: 11.7 µM
GI50 [7]: 12.6 µM
GI50 [8]: 18.2 µM

COc1cc2c(cc1OS(N)(=O)=O)CC[C@@H]1[C@@H]2CC[C@]2(C)C(=O)CC[C@@H]12
GI50 [1]: 0.46 µM
GI50 [2]: 0.12 µM
IC50 [9]: 3.3 µM
inhibition [10]: 22%

CCc1cc2c(cc1O)CC[C@@H]1[C@@H]2CC[C@]2(C)[C@@H](CN(C)C)CC[C@@H]12
GI50 [1]: 10.1 µM
GI50 [2]: 9.5 µM
GI50 [3]: 21.4 µM
GI50 [4]: 11.5 µM
GI50 [5]: 16.2 µM
GI50 [6]: 18.6 µM
GI50 [7]: 39.8 µM
GI50 [8]: 43.7 µM

COc1cc2c(cc1O)CC[C@@H]1[C@@H]2CC[C@]2(C)[C@@H](NS(C)(=O)=O)CC[C@@H]12
GI50 [1]: > 100 µM
GI50 [3]: > 100 µM
GI50 [4]: 60.3 µM
GI50 [5]: > 100 µM
GI50 [6]: > 100 µM
GI50 [7]: > 100 µM
GI50 [8]: > 100 µM

CCc1cc2c(cc1O)CC[C@@H]1[C@@H]2CC[C@]2(C)[C@@H](N)CC[C@@H]12
GI50 [1]: 60.8 µM

COc1cc2c(cc1O)CC[C@@H]1[C@@H]2CC[C@]2(C)[C@@H](OS(C)(=O)=O)CC[C@@H]12
GI50 [1]: 4.2 µM
GI50 [2]: 2.37 µM

COc1cc2c(cc1OS(N)(=O)=O)CC[C@@H]1[C@@H]2CC[C@]2(C)[C@@H](OS(N)(=O)=O)CC[C@@H]12
GI50 [3]: 0.051 µM
GI50 [4]: 0.045 µM
GI50 [5]: 0.036 µM
GI50 [6]: < 0.01 µM
GI50 [7]: < 0.01 µM
IC50 [9]: 2.2 µM
inhibition [10]: 28%

CCc1cc2c(cc1OS(N)(=O)=O)CC[C@@H]1[C@@H]2CC[C@]2(C)[C@@H](CS(C)(=O)=O)CC[C@@H]12
GI50 [1]: 0.19 µM
GI50 [2]: 0.23 µM
GI50 [3]: < 0.01 µM
GI50 [4]: < 0.01 µM
GI50 [5]: < 0.01 µM
GI50 [6]: 10.7 µM
GI50 [7]: < 0.01 µM
GI50 [8]: < 0.01 µM
IC50 [9]: 2.1 µM
inhibition [10]: 37%

CCc1cc2c(cc1O)CC[C@@H]1[C@@H]2CC[C@]2(C)[C@@H](OS(C)(=O)=O)CC[C@@H]12
GI50 [1]: 5.58 µM

CCc1cc2c(cc1OS(N)(=O)=O)CC[C@@H]1[C@@H]2CC[C@]2(C)[C@@H](CCN(C)C)CC[C@@H]12
GI50 [1]: 3.54 µM
GI50 [2]: 2.96 µM

CCCc1cc2c(cc1OS(N)(=O)=O)CC[C@@H]1[C@@H]2CC[C@]2(C)C(OS(N)(=O)=O)CC[C@@H]12 (some centres not stated)
GI50 [1]: 3.4 µM
IC50 [9]: 20 µM

COc1cc2c(cc1OS(N)(=O)=O)CC[C@@H]1[C@@H]2CC[C@]2(C)[C@@H](NS(N)(=O)=O)CC[C@@H]12
GI50 [1]: 6.13 µM
GI50 [2]: 5.6 µM

CCc1cc2c(cc1O)CC[C@@H]1[C@@H]2CC[C@@]2(C)[C@H]1CC[C@@H]2S(C)(=O)=O
GI50 [1]: > 100 µM
GI50 [2]: > 100 µM

COc1cc2c(cc1O)CC[C@@H]1[C@@H]2CC[C@]2(C)[C@@H](N)CC[C@@H]12
GI50 [1]: 2.64 µM
GI50 [2]: 3.56 µM

COc1cc2c(cc1O)CC[C@@H]1[C@@H]2CC[C@]2(C)[C@@H](NS(N)(=O)=O)CC[C@@H]12
GI50 [1]: 58.6 µM

COc1cc2c(cc1OCc1ccccc1)CC[C@@H]1[C@@H]2CC[C@]2(C)[C@@H](OS(C)(=O)=O)CC[C@@H]12
GI50 [3]: 6.9 µM
GI50 [4]: 5.9 µM
GI50 [5]: 4.6 µM
GI50 [6]: 14.4 µM
GI50 [7]: 2.9 µM
GI50 [8]: 19.9 µM

COc1cc2c(cc1O)CC[C@@H]1[C@@H]2CC[C@]2(C)[C@@H](CC#N)CC[C@@H]12
GI50 [1]: 0.49 µM
GI50 [2]: 0.12 µM

COc1cc2c(cc1O)CC[C@@H]1[C@@H]2CC[C@]2(C)[C@@H](O)CC[C@@H]12 [2-METHOXYESTRADIOL]
GI50 [1]: 1.22 µM
GI50 [3]: 0.7 µM
GI50 [4]: 0.47 µM
GI50 [5]: 0.32 µM
GI50 [6]: 0.36 µM
GI50 [7]: 0.21 µM
GI50 [8]: 0.95 µM
IC50 [9]: 7 µM
inhibition [10]: 17%

CCc1cc2c(cc1OS(N)(=O)=O)CC[C@@H]1[C@@H]2CC[C@]2(C)[C@@H](NS(C)(=O)=O)CC[C@@H]12
GI50 [1]: 0.84 µM
GI50 [2]: 3.52 µM
GI50 [3]: 4.17 µM
GI50 [4]: 4.37 µM
GI50 [5]: 0.47 µM
GI50 [6]: 5.89 µM
GI50 [7]: 0.71 µM
GI50 [8]: 6.92 µM

CCc1cc2c(cc1O)CC[C@@H]1[C@@H]2CC[C@]2(C)[C@@H](NS(C)(=O)=O)CC[C@@H]12
GI50 [1]: > 100 µM

CCc1cc2c(cc1O)CC[C@@H]1[C@@H]2CC[C@]2(C)[C@@H](C[N+](=O)[O-])CC[C@@H]12
GI50 [1]: 12.2 µM
GI50 [2]: 10.4 µM

CCc1cc2c(cc1O)CC[C@@H]1[C@@H]2CC[C@]2(C)[C@@H](CCN(C)C)CC[C@@H]12
GI50 [1]: 7.96 µM
GI50 [2]: 4.74 µM

CCc1cc2c(cc1OS(N)(=O)=O)CC[C@@H]1[C@@H]2CC[C@]2(C)[C@@H](CC#N)CC[C@@H]12
GI50 [1]: 0.054 µM
GI50 [2]: 0.141 µM

CCc1cc2c(cc1OS(N)(=O)=O)CC[C@@H]1[C@@H]2CC[C@]2(C)[C@@H](OS(N)(=O)=O)CC[C@@H]12
GI50 [3]: < 0.01 µM
GI50 [5]: < 0.01 µM
GI50 [6]: < 0.01 µM
GI50 [7]: < 0.01 µM
GI50 [8]: 0.028 µM
IC50 [9]: 1.3 µM
inhibition [10]: 45%

COc1cc2c(cc1O)CC[C@@H]1[C@@H]2CC[C@]2(C)C(OS(N)(=O)=O)CC[C@@H]12 (some centres not stated)
IC50 [9]: > 40 µM

Cc1cc2c(cc1OS(N)(=O)=O)CC[C@@H]1[C@@H]2CC[C@]2(C)C(OS(N)(=O)=O)CC[C@@H]12 (some centres not stated)
GI50 [1]: 0.38 µM
IC50 [9]: 1.3 µM
inhibition [10]: 46%

CCc1cc2c(cc1O)CC[C@@H]1[C@@H]2CC[C@]2(C)[C@@H](NS(N)(=O)=O)CC[C@@H]12
GI50 [1]: > 100 µM
